# High-throughput results from PubChem.
# PPC-1+TRAIL kill: kills PPC-1 cancer cells in the presence of TRAIL | 220,000 tested, 0.41% active | cell killing (% activity), % at 4 µM or 5 µM | PPC-1 cells + TRAIL, ATPLite viability luminescence;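 active = cell killing above 50% in the first pass at 4 µM, then a duplicate retest at 5 µM averaging 50% or more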;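 also: plate controls were cells with TRAIL plus DMSO for no effect and medium-only wells lacking cells for full effect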
# STAT3 activator: STAT3 signaling activation. U3A cells, IL-6 STAT3-luciferase reporter, luminescence; 100% = signal with IL-6 EC80 alone. activation (% of control), % at 5.6 µM. 190,000 tested, 0.91% active;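 active = activation above the screen-wide mean of compound activation plus 3 SD, cut at about 130% in these data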;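 also: 0% = background luminescence of wells with medium and substrate only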
#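 Detection: reporter luminescence signal / Assay system: STAT1-lacking human U3A cells, STAT3 luciferase reporter / Incubation: compound pre-incubation 1 h before IL-6, then 6 h stimulation at 37 °C / Control set: IL-6-only high control / Read-out: % activation relative to IL-6 control / Probe or stimulus: Interleukin-6, 33 ng/mL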
# STAT1 inh: STAT1 signaling inhibition. NIH 3T3 STAT1-luciferase reporter, IFN-gamma, luminescence. inhibition, % at 5.5 µM. 200,000 tested, 0.35% active. AID 920;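 active = inhibition above a set limit, the mean inhibition across all tested compounds plus 3 SD, cut at about 34% in these data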;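 also: 0% = IFN-gamma with DMSO and 100% = IFN-gamma with 300 µM nifuroxazide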
# TRAIL sens C8: caspase-8 TRAIL sensitization. 360,000 tested, 1% active. inhibition (viability loss, TRAIL sensitization), % at 10 µM. NB7+C8 cells + TRAIL, ATPlite viability luminescence;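 active = compounds causing at least 50% loss of cell viability in the single-dose screen, relative to plate controls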
# STAT3 blocker: STAT3 signaling inhibition; inhibition, % at 5.5 µM; U3A cells, IL-6 STAT3-luciferase reporter, luminescence; host cell line lacks STAT1; 190,000 tested, 0.89% active;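 active = inhibition above the mean inhibition across all screened compounds plus 3 SD, cut at about 44% in these data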;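 also: 0% = DMSO only wells and 100% = 100 µM nifuroxazide control wells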
# An asterisk follows results filed as active; x = no result given. In the library only some 1.8% were active in any assay of this set; here they are far more common.
SMILES,PPC-1+TRAIL kill,STAT3 activator,STAT1 inh,TRAIL sens C8,STAT3 blocker
Clc1ccc2nc(SCc3nnc(-c4ccccc4)o3)[nH]c2c1,-10.9,93.3,8.9,-7.0,8.6
Cc1ccc2nc(-c3ccc(O)c(O)c3)cn2c1,x,x,x,75.8*,x
NC(=S)NN=C1c2cc(OCCN3CCOCC3)ccc2-c2ccc(OCCN3CCOCC3)cc21,x,x,x,84.5*,x
O=Cc1cc2ccccc2nc1SCc1ccc(Cl)c(Cl)c1,8.2,119.6,0.7,-22.4,-17.0
Cn1cncc1C#Cc1ccc2cc(CCO)oc(=O)c2c1,x,x,x,-7.4,x
Cc1nc(N)nc(N)c1-c1ccc([N+](=O)[O-])cc1,x,x,x,74.7*,x
Cc1cc(C)n2nc(SCC(=O)N3CCN(c4ccccc4)CC3)nc2n1,x,x,x,-9.1,x
Cc1nn(-c2nc3ccccc3s2)c(N)c1Sc1ccc(F)cc1,6.3,158.0*,-41.8,38.2,-59.0
Cc1ccc(C(=O)Oc2ccc(C(=O)COC(=O)c3cnccn3)cc2)cc1,0.9,108.5,-5.5,50.6*,-5.3
O=C(Nc1cccc(-c2ccc(N3CCCCC3)nn2)c1)c1ccc(Br)o1,x,x,x,78.4*,x
COc1ccccc1-c1cc(SC)c(C#N)c(=O)o1,13.1,104.2,-37.5,7.8,-2.1
C=C(C)C(=O)Oc1ccc(N=Nc2ccc(C)cc2)ccc1=O,x,x,x,16.4,x
Cc1c(C(=O)NCc2ccc3c(c2)OCO3)oc2ccc(S(=O)(=O)N3CCC(C)CC3)cc12,22.0,92.7,2.7,34.3,12.0
COC(CN(C)C(=O)c1cn(C)c2ccc(S(=O)(=O)N(C)C3CCCCC3)cc2c1=O)OC,x,x,x,-14.4,x
O=C(CCN1C(=O)NC2(CCCC2)C1=O)Nc1ccc(Sc2ccc(Br)cc2)cc1,x,x,x,9.0,x
COc1ccc(CC(=O)N/N=C(\C)c2cccs2)cc1OC,x,x,x,7.5,x
CC(=O)N(C)c1ccc(N=Cc2cc3c(cc2[N+](=O)[O-])OCO3)cc1,x,x,x,2.6,x
O=C(Cc1ccccc1)N1CCCC(c2nc(-c3ccc(S(=O)(=O)N4CCCC4)cc3)no2)C1 (stereo not given),-0.4,97.3,19.2,-11.3,8.7
O=C(C[C@H]1C[C@H](C(=O)N2CCCCC2)[C@@]2(CCc3ccccc3)c3[nH]c4ccc(Cl)cc4c3CCN2C1=O)NCCc1ccccn1,x,x,x,17.5,x
COc1ccc(CN2CCN(C(=O)Cn3nc(C(=O)O)c4ccccc4c3=O)CC2)cc1F,x,x,x,13.7,x
COc1ccc(C(=O)NCCN(C)C)c2nc3ccccc3cc12,x,x,x,51.3*,x
COc1ccc(N2Cc3ccccc3C2=O)cc1,x,x,x,67.0*,x
CCCc1cc(=O)[nH]c(SCC(=O)N2CCC(C)CC2)n1,x,x,x,-17.2,x
COCCNC(=O)c1cccc2c1C(=O)c1ccc(N3CCOCC3)cc1S2(=O)=O,x,x,x,0.2,x
COc1ccc(NC(=O)CSc2ccccn2)cc1OC,13.6,103.9,4.5,0.4,-0.2
SMILES,PPC-1+TRAIL kill,STAT3 activator,STAT1 inh,TRAIL sens C8,STAT3 blocker
COc1ccc(Br)cc1/C=N/Nc1ccccn1,x,x,x,16.5,x
C(=N\Nc1nc2ccccc2[nH]1)/c1ccc2c(c1)OCCO2,34.6,x,x,31.7,x
O=C(NCCc1ccccc1)c1ccc2c(c1)OCO2,x,x,x,71.0*,x
COc1ccccc1OCCNC(=O)c1ccc2c(c1)OCCO2,x,x,x,51.7*,x
CC(C)CC(=O)Nc1nc2c(c(=O)[nH]1)CCCC2,19.1,104.7,8.5,61.5*,-4.1
COc1ccc(C(=O)Nc2ccccc2C(N)=O)cc1,32.5,86.9,-20.2,51.6*,16.9
CC(=O)c1ccc(NC(=O)C2CCN(S(=O)(=O)c3cccnc3)CC2)cc1,x,x,x,-1.7,x
Cc1ccc2[nH]c(CCN(C)C)c(CN3CCOCC3)c2c1,x,x,x,-9.2,x
O=C(OCC(F)(F)F)c1cccc(COc2ccc3ccccc3c2)c1,28.5,15.0,87.5*,31.3,102.4*
CC(=O)N1CCN(C(=O)c2cc3c(s2)CCC(C)C3)CC1 (stereo not given),x,x,x,14.5,x
O=C(CCl)N(c1ccccc1)C1CCCCC1,15.8,91.9,11.7,94.9*,16.6
CC(=O)c1cccc(CN2CCCCC2C(=O)Nc2ccc(Oc3ccccc3)nc2)c1 (stereo not given),x,x,x,-13.2,x
O=C1Nc2ccc(Br)cc2/C1=C/C(=O)c1ccc2c(c1)OCO2,3.7,x,x,37.7,x
Cn1cc(/C=C/C(=O)c2ccccc2)c2ccccc21,34.8,x,x,59.9*,x
O=C(O)c1ccccc1C(=O)Nc1ccc(S(=O)(=O)Nc2ccc(F)cc2)cc1,x,x,x,-13.7,x
CN1C(=O)/C(=C2\SC(N)=NC2=O)c2ccccc21,9.6,90.2,-3.0,0.0,12.0
Cc1ccc(-c2nc3cc(Cl)ccc3o2)cc1,-12.4,134.6*,-65.0,31.4,-39.9
Cc1ccc2nc(-c3ccc(O)cc3)oc2c1,x,x,x,79.4*,x
CCOC(=O)c1sc(NC(=O)Nc2ccccc2Cl)cc1C,62.6*,77.5,-96.9,77.0*,26.5
Cc1ccc(N2Cc3ccccc3C2=O)cc1,x,x,x,58.0*,x
C/C(=N\NC(=O)c1cc2ccccc2cc1O)c1cccs1,x,x,x,52.5*,x
CCOC(=O)c1sc(NC(=O)Nc2ccc(F)cc2)nc1C,41.9,102.9,-67.3,51.2*,-5.9
COc1ccc(C(=O)Nn2c(SCC(=O)NCC3CCCO3)nc3ccccc3c2=O)cc1 (stereo not given),47.2,34.1,46.7*,45.6,77.1*
Cc1ccccc1/C=C/c1nc2ccccc2c(=O)[nH]1,25.0,x,x,53.8*,x
COc1ccc(C)c2sc(N(CCN(C)C)C(=O)/C=C/c3cccs3)nc12,x,x,x,-1.9,x
COC(=O)c1ccc(/C=C/c2nc3ccccc3c(=O)[nH]2)cc1,x,x,x,53.3*,x
CCCCn1c(N)c(N(CCC(C)C)C(=O)C2CC(=O)N(c3ccc(OC)cc3OC)C2)c(=O)[nH]c1=O (stereo not given),x,x,x,-14.1,x
